Compound activity from PubChem.
FLuc inhib CS = firefly luciferase enzyme inhibitors, primary screen, artefact control for luciferase-based inhibitor screens, biochemical, luminescence, ATPLite; AID 1006, 2008; hit rate 1.5% among 200,000; 10 min; Luciferin 4-monooxygenase (Photinus pyralis), P08659; inhibition, % at 10 µM;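 active = inhibition above about 50% when tested at 10 µM, limit read from the data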
Target sequence (P08659 whole entry, looked up): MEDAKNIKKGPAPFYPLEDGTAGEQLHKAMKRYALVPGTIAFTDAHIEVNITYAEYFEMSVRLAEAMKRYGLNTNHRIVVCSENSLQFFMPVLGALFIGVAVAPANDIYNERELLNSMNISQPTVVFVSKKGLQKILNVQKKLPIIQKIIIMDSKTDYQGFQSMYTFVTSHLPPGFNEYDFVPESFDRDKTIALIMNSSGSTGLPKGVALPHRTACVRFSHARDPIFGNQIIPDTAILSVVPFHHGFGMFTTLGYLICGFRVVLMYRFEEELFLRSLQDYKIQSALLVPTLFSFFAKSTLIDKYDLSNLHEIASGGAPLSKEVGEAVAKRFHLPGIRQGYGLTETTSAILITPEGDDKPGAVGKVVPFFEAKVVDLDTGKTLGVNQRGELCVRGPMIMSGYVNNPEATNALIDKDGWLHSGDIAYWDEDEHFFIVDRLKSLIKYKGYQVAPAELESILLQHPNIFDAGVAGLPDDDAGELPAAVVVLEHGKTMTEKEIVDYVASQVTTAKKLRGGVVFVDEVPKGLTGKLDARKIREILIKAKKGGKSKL
STAT1 activator = STAT1 signaling activators, primary screen, cell-based, HTS, luciferase reporter. NIH 3T3 STAT1-luciferase reporter, IFN-gamma, luminescence; 100% = IFN-gamma alone, no compound. activation (% of control), % at 5.5 µM. hit rate 2.6% among 200,000. AID 932, 2007;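 active = activation above the screen-wide mean activation plus 3 SD, cut at about 130% in these data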;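 also: raw ratio to IFN-gamma control signal so 100% means no change and 0% no light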
NF-kB expr up = activators of NF-kB expression in neurons, primary screen, cell-based, HTS; human neuronal cells, NF-kB reporter expression; hits give high values; fold change at 12.5 µM; hit rate 1.6% among 190,000; AID 1239, 2008; in the data active = fold change above about 3.3
sdo1 growth = growth rescue of sdo1-depleted yeast, primary screen, S. cerevisiae, bone marrow failure model; S. cerevisiae sdo1-depleted JHY4D growth rescue, OD600 30 h; hits give high values; pdr5 snq2 efflux-pump mutant strain; z-score at 10 µM; hit rate 0.21% among 140,000; AID 817, 2007;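 active = z-score above 3 at both the 24 hr and the 30 hr optical density reads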;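 also: z-score against mean and SD of all compound wells on the same plate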
FLuc stim CS = FLuc activators, initial screening, artefact control for FLuc-dependent activation tests, biochemical, ATPlite luminescence; Luciferin 4-monooxygenase (Photinus pyralis), P08659; ATPlite luciferase biochemical, 10 min; 0 = ATP-free wells, 1 = DMSO control; activation factor at 10 µM; 200,000 tested, under 10 active;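 active = luciferase activation factor, scaled between plate controls, of at least 2 with compound at 10 µM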
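Assay system – cell-free luciferase reagent · Medium – PBS-based ATP solution · Dosing – test compounds dosed from 2 mM stocks in 100% DMSO · Timing – 10 min, room temperature · Technique – light output (luminescence) · Measure – luminescence gain marking luciferase activators · Controls – No-ATP low control, compound-free enzyme-plus-ATP high control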
APP 5'UTR act = activators of APP 5'UTR luciferase reporter, primary screen, SH-SY5Y cells. hit rate 1% among 190,000. SH-SY5Y APP 5'UTR luciferase reporter, luminescence; zero percent = DMSO vehicle wells. AID 1276, 2008. activation, % at 2 µM;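 active = activation above a set limit, based on mean plus 3 SD of controls, cut at about 140% in these data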
STAT1 activ conf = STAT1 signaling activators, confirmation, cell-based, HTS, luciferase reporter; activation (% of control), % at 5.7 µM; AID 1262, 2008; hit rate 97% among 1,200; shares compounds with STAT1 activator; NIH 3T3 STAT1-luciferase reporter, IFN-gamma potentiation, luminescence; 100% = IFN-gamma EC80 alone, no compound;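 active = activation above a set limit carried over from the earlier primary STAT1 screen, cut at about 140% in these data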;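 also: simple ratio to median IFN-gamma plus DMSO wells so 0% means no light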
NFkB act = NF-kB reporter activators, TNF-alpha stimulated, counter-screen for STAT1 activator project, cell-based, HEK293T, luciferase luminescence; activation (% of control), % at 5.7 µM; hit rate 43% among 1,200; shares compounds with STAT1 activator; AID 1306, 2008; 100% = TNF-alpha with vehicle only;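 active = activation above the mean of solvent-only control wells plus 3 SD, set per campaign, cut at about 130% in these data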;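 also: TNF-alpha given at a submaximal dose yielding about 80% of full reporter signal; values are well signal over median control so 100% means no change and 0% no light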
STAT3 act 2 = STAT3 reporter activation by STAT1 hits, confirmation, counter-screen for STAT1 activator project, U3A cells, luciferase, luminescence | IL-6; cells lack STAT1; 100 = IL-6 alone, no compound effect | activation (% of control), % at 5.7 µM | shares compounds with STAT1 activator | hit rate 46% among 1,200 | AID 1316, 2008;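 active = activation above the solvent-only control well mean plus 3 SD, set per plate batch, cut at about 110% in these data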;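 also: 0% = no luminescence and 100% = median IL-6 plus DMSO wells; higher means more STAT3 reporter activation so hits are non-selective activators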
* = called active by the depositor; · = no result shown. Sampled rows, rich in hits. Any-hit rate of the full collection: about 4.3%.

SMILES	FLuc inhib CS	STAT1 activator	NF-kB expr up	sdo1 growth	FLuc stim CS	APP 5'UTR act	STAT1 activ conf	NFkB act	STAT3 act 2
O=C(Nc1cccnc1)c1cccs1	-1.4	99.1	2.83	-0.36	1	-8.9	·	·	·
Cc1sc(NC(=O)c2ccccc2)c(C#N)c1-c1ccccc1	31.1	166.0*	4.91*	-0.52	0.7	137.9*	200.3*	140.9*	108.5
CCn1c(-c2ccsc2)nc2c1c(=O)[nH]c(=O)n2Cc1ccccc1	-2.1	106.3	1.01	0.21	1	-14.3	·	·	·
CCOC(=O)c1ccc2nc(NC(C)=O)sc2c1	7.6	160.6*	2.79	·	0.9	79.5	167.9*	123.7	108.7
Cc1ccc(Nc2nc3ccccc3s2)cc1	49.8	192.2*	1.33	-1.39	0.5	115.2	258.7*	137.0*	107.8
COc1cccc(-c2cc(C(=O)Nc3ccc([N+](=O)[O-])cn3)c3ccccc3n2)c1	0.3	95.4	0.49	-1.45	1	-20.0	·	·	·
Nc1cc2nn(-c3ccccc3)nc2cc1Cl	49.1	165.9*	4.4*	·	0.5	198.6*	238.1*	132.5	150.9*
Cc1nc2nc(-c3cccs3)cn2nc1C	25.2	152.5*	1.94	-0.14	0.7	68.6	165.4*	134.4*	104.4
COc1cccc(-c2nc3ccccc3s2)c1	74.7*	156.4*	7.8*	0	0.3	142.8*	206.6*	121.3	118.5*
N#CC1=C(SCC(=O)c2ccccc2)NC2=C(C(=O)CCC2)C1c1ccco1 (configuration not stated)	2.1	155.7*	2.44	-0.17	1	-68.4	165.7*	128.3	105.7
CCOc1cc(/C=N/NC(=O)C(=O)NC)cc(Br)c1O	1.5	105.4	0.99	-1.02	1	-7.2	·	·	·
S=C(c1ccc(-c2ccc(Br)cc2)o1)N1CCCCC1	59.2*	169.5*	5.64*	·	0.4	158.7*	210.5*	145.2*	113.7*
S=C(c1ccc(-c2ccc(Cl)c(Cl)c2)o1)N1CCOCC1	20.3	157.4*	5.33*	-2.54	0.8	133.5	201.8*	143.7*	118.8*
CCn1c(C)nc2cc(C(=O)OC(C(F)(F)C(F)F)C(F)(F)C(F)F)ccc21	1.7	182.5*	0.9	-1.42	1	-1.7	181.8*	120.1	114.7*
COc1ccc(-c2[nH]c(-c3ccc(SC)cc3)nc2SCC(=O)Nc2nccs2)cc1	-8.2	101.3	0.81	-1.14	1.1	15.4	·	·	·
CCOC(=O)Cc1csc(NC(=S)NC(=O)c2cccc([N+](=O)[O-])c2)n1	10.6	97.5	0.79	-0.65	0.9	-3.0	·	·	·
Cc1ccc(-n2ncc3c(NCc4ccccn4)ncnc32)c(C)c1	-7.6	100.1	1.23	-0.17	1.1	12.3	·	·	·
O=C(c1ccc(-c2cccc(Cl)c2Cl)o1)N1CCOCC1	29.4	162.4*	4.54*	·	0.7	108.5	200.6*	143.2*	114.5*
O=c1/c(=C\c2ccc3c(c2)OCO3)sc2n1CCCN=2	46.2	154.4*	4.65*	-0.05	0.5	94.4	200.5*	138.8*	106.5
Cc1ccc(C(=O)/C=C/Nc2cccc([N+](=O)[O-])c2)o1	62.5*	153.3*	5.45*	0.63	0.4	111.5	187.4*	124.7	106.4
Cc1oc(-c2ccccc2)cc1C(=O)Nc1ccc2ccccc2c1	-2.5	100.0	1.42	0.47	1	5.6	·	·	·
C=CCn1c(C)cc(C2=NNC(=Nc3ccc(C)cc3)SC2)c1C	2.0	121.1	0.92	·	1	14.1	·	·	·
Cc1ccc(NC(=O)Cn2nc(C)c(S(=O)(=O)N(C)C)c2C)cc1	-7.1	89.8	1.1	·	1.1	10.8	·	·	·
Brc1ccccc1-n1nnc(-c2ccnc3ccccc23)n1	2.8	98.6	1.39	·	1	22.3	·	·	·
Fc1cccc(NCc2cn3ccccc3n2)c1	8.5	169.4*	4.25*	0.72	0.9	109.8	193.6*	130.3	112.6*
SMILES	FLuc inhib CS	STAT1 activator	NF-kB expr up	sdo1 growth	FLuc stim CS	APP 5'UTR act	STAT1 activ conf	NFkB act	STAT3 act 2
Cc1ccc(NC(=O)c2scc3c2CCCC3)cc1	75.1*	155.0*	9.51*	-0.79	0.2	195.1*	252.0*	126.4	101.7
CC(C)(C)c1ccc(C(=O)Nc2ccc([N+](=O)[O-])cn2)cc1	9.2	151.2*	2.2	-0.52	0.9	131.1	212.9*	135.5*	98.5
S=C(NCC1CCCO1)Nc1ccccc1 (configuration not stated)	-3.9	107.7	0.93	·	1	-18.4	·	·	·
COc1ccc(-c2cnnc(N/N=C/c3ccc(-c4ccc([N+](=O)[O-])cc4)o3)n2)cc1	-2.5	100.8	1.12	·	1	-90.3	·	·	·
CC(=O)Nc1ccc(S(=O)(=O)NNC(=O)c2cc3c4ccccc4n(C)c3s2)cc1	-7.3	96.2	1.19	0.96	1.1	0.5	·	·	·
Cc1cccc(/C=N\NC(=O)c2ccc(Cl)cc2)c1O	22.6	154.9*	4.33*	·	0.8	1.6	160.6*	124.4	94.6
O=C(NCCC1=CCCCC1)c1ccc([N+](=O)[O-])cc1	21.1	150.8*	4.85*	-0.39	0.8	159.9*	189.3*	118.2	160.5*
O=C(Nc1cccc(C(F)(F)F)c1)C1CCCO1 (configuration not stated)	-8.7	97.3	1.32	·	1.1	-11.8	·	·	·
Cc1ccc(S(=O)(=O)N2CCC(=O)N(CCOCc3ccc(C(F)(F)F)cc3)CC2)cc1	-6.4	92.7	0.85	-0.84	1.1	0.3	·	·	·
N/C(=N\OC(=O)COc1ccccc1Cl)c1ccccn1	33.8	178.0*	7.3*	0.12	0.7	201.4*	207.4*	139.4*	115.6*
O=C(NCCCn1ccnc1)c1cc2cc([N+](=O)[O-])ccc2oc1=O	-3.9	103.8	1.12	0	1	-12.6	·	·	·
O=C(COC(=O)c1ccccc1C(=O)c1ccc(Cl)c([N+](=O)[O-])c1)NC1CC1	-7.8	83.8	0.66	·	1.1	-48.4	·	·	·
